{
  "source": "paper PMC6148440",
  "about": "(Journal of Medicinal Chemistry, 2018)",
  "key": {"[1]": {"experiment": "Calculated LD50 on mice, extrapolated from zebrafish embryo LC50", "details": "mouse"}, "[2]": {"tested_on": "bloodstream forms of T. brucei brucei", "experiment": "In vitro antitrypanosomal activity, bloodstream forms", "assay_type": "cell-based, T. brucei brucei S427 (S16)", "details": "for IC50: Trypanosoma brucei, 72 h, read-out: IC50 parasite T. brucei; for SI T. brucei: selectivity index IC50(MRC-5)/IC50(parasite)", "in_short": "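Bloodstream forms were kept in HMI-9 with 10% hiFBS at 37 °C, 5% CO2. Parasites at 1 × 10^4/mL were exposed to increasing compound concentrations for 72 h under the same conditions. Proliferation was read by alamarBlue fluorescence (excitation 550, emission 590 nm), and IC50 was derived from this.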"}, "P. falciparum [3]": {"tested_on": "P. falciparum", "experiment": "In vitro antimalarial activity, [3H]-hypoxanthine incorporation", "assay_type": "cell-based, P. falciparum (3D7 strain)", "in_short": "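Infected erythrocytes were used at 1.5% final hematocrit and 0.6% parasitemia in RPMI 1640 with 10% AB human serum. Compounds were dissolved in DMSO and diluted in medium, with final DMSO ≤0.25%. After 48 h at 37 °C, 0.6 μCi [3H]-hypoxanthine was added per well for 18 h. Cells were harvested onto glass-fibre filters for scintillation counting. Uninfected-erythrocyte background was subtracted, and IC50 was taken as 50% growth inhibition.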"}, "[4]": {"tested_on": "MRC-5 human nontumoral lung cell line", "details": "read-out: IC50 MRC-5; MRC-5 control cell line, MTT, 72 h; cited from earlier work"}, "zebrafish embryos": {"tested_on": "zebrafish embryos", "experiment": "Acute toxicity assay on zebrafish embryos", "assay_type": "in vivo, zebrafish (Danio rerio), strain AB", "details": "zebrafish embryos, 96 hpf; mortality score >20% assumed as the effect", "in_short": "(§1)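 Embryos of strain AB were collected in E3 medium and sorted at 3 hpf, with 20 healthy embryos per condition. Medium was replaced by compound in 0.1% DMSO/E3, made from a 100 mM DMSO stock, at five log concentrations, either 0.01–100 μM or 0.1 μM–1 mM. Embryos were held at 28.5 °C from 3 to 96 hpf, and coagulated eggs were removed at 24 h. LC50 came from a sigmoidal fit of mortality. Controls were 0.1% DMSO in triplicate (repeat if mortality >20%) and DEAB at 0.1 μM–1 mM.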"}, "[5]": {"experiment": "Acute toxicity assay on zebrafish embryos", "assay_type": "in vivo, zebrafish (Danio rerio), strain AB", "details": "AB, zebrafish, in vivo", "in_short": "as §1"}, "L. major promastigotes": {"tested_on": "L. major promastigotes", "experiment": "In vitro antileishmanial activity, promastigote drug susceptibility", "assay_type": "cell-based, L. major (MHOM/IL/80/Friedlin)", "details": "for SI L. major: selectivity index IC50(MRC-5)/IC50(parasite)", "in_short": "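Promastigotes at 1 × 10^6/mL were cultured in modified RPMI-1640 with 10% hiFBS. They were exposed to increasing compound concentrations for 72 h at 28 °C. Proliferation was measured by MTT, with absorbance read at 540 nm.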"}, "[6]": {"tested_on": "HT-29, MCF-7, and HeLa cancer cells", "details": "cited from earlier work"}, "P. falciparum [7]": {"tested_on": "P. falciparum", "details": "read-out: concentration inhibiting 50% growth of P. falciparum; cited from earlier work"}},
  "note": "Several values for one entry are separate records, joined by “and”; a condition that tells them apart may be missing. Identical values can stand only once.",
  "data": [
    {"smiles": "CC(=O)N[C@@H]1[C@@H](O)[C@H](O)[C@@H](CO)O[C@H]1n1cc(CNc2cc3c4c(ccc5c4c2C(=O)N(CCCN(C)C)C5=O)C(=O)N(CCCN(C)C)C3=O)nn1", "note": "[Compound 2, β-glcNAc-NDI]", "values": [
      {"measurement": "LD50", "setting": "[1]", "value": "> 630 µmol/kg and > 607 mg/kg"}
    ]},
    {"smiles": "C[C@H]1O[C@@H](n2cc(CNc3cc4c5c(ccc6c5c3C(=O)N(CCCN(C)C)C6=O)C(=O)N(CCCN(C)C)C4=O)nn2)[C@H](O)[C@@H](O)[C@@H]1O", "note": "[Compound 3, β-6dglc-NDI]", "values": [
      {"measurement": "LD50", "setting": "[1]", "value": "170 µmol/kg and 154 mg/kg"}
    ]},
    {"smiles": "CN(C)CCCN1C(=O)c2ccc3c4c(c(NCc5cn([C@@H]6O[C@H](CO)[C@@H](OC7O[C@H](CO)[C@@H](O)[C@H](O)[C@H]7O)[C@H](O)[C@H]6O)nn5)cc(c24)C1=O)C(=O)N(CCCN(C)C)C3=O.O=C(O)C(F)(F)F.O=C(O)C(F)(F)F", "note": "(stereo partly drawn) [Compound 4, β-malt-NDI]", "values": [
      {"measurement": "IC50", "setting": "[2]", "value": "99 ± 10", "unit": "nM"},
      {"measurement": "SI T. brucei", "setting": "[2]", "value": 20.6},
      {"measurement": "SI P. falciparum", "setting": "P. falciparum [3]; selectivity index IC50(MRC-5)/IC50(parasite)", "value": 5.5},
      {"measurement": "IC50", "setting": "[4]", "value": "2040 ± 50", "unit": "nM"},
      {"measurement": "NOEC", "setting": "zebrafish embryos", "value": 100, "unit": "µM"},
      {"measurement": "LC50 at 96 hpf", "setting": "[5]", "value": 190000, "unit": "nM"},
      {"measurement": "IC50", "setting": "L. major promastigotes; Leishmania major, 72 h, read-out: IC50 parasite L. major", "value": "921 ± 51", "unit": "nM"},
      {"measurement": "SI L. major", "setting": "L. major promastigotes", "value": 2.2},
      {"measurement": "LD50", "setting": "[1]", "value": "190 µmol/kg and 206 mg/kg"}
    ]},
    {"smiles": "CN(C)CCCN1C(=O)c2ccc3c4c(c(NCc5cn(CCO[C@H]6O[C@H](CO)[C@@H](O)[C@H](O)[C@@H]6O)nn5)cc(c24)C1=O)C(=O)N(CCCN(C)C)C3=O", "note": "[Compound 5, α-manC2-NDI]", "values": [
      {"measurement": "LD50", "setting": "[1]", "value": "> 630 µmol/kg and > 609 mg/kg"}
    ]},
    {"smiles": "CN(C)CCCN1C(=O)c2ccc3c4c(c(NCc5cn(CCO[C@@H]6O[C@H](CO)[C@@H](O)[C@H](O)[C@H]6O)nn5)cc(c24)C1=O)C(=O)N(CCCN(C)C)C3=O", "note": "[Compound 6, β-glcC2-NDI]", "values": [
      {"measurement": "IC50", "setting": "[2]", "value": "17 ± 9", "unit": "nM"},
      {"measurement": "SI T. brucei", "setting": "[2]", "value": 41.8},
      {"measurement": "fold more active than compound 1 against P. falciparum", "setting": "P. falciparum [3]", "value": 5, "unit": "fold"},
      {"measurement": "fold more active than compound 1, antitumor activity", "setting": "[6]", "value": "approximately 10 fold"},
      {"measurement": "SI L. major", "setting": "L. major promastigotes", "value": 1.3},
      {"measurement": "LD50", "setting": "[1]", "value": "> 630 µmol/kg and > 609 mg/kg"}
    ]},
    {"smiles": "CCCNc1cc2c3c(ccc4c3c1C(=O)N(CCCN(C)C)C4=O)C(=O)N(CCCN(C)C)C2=O", "note": "[Compound 7, NDI-prop]", "values": [
      {"measurement": "IC50", "setting": "[2]", "value": "9 ± 1", "unit": "nM"},
      {"measurement": "SI T. brucei", "setting": "[2]", "value": 40.0},
      {"measurement": "SI L. major", "setting": "L. major promastigotes", "value": 10.6},
      {"measurement": "LD50", "setting": "[1]", "value": "330 µmol/kg and 178 mg/kg"}
    ]},
    {"smiles": "C[n+]1ccc(-c2c3nc(c(-c4cc[n+](C)cc4)c4ccc([nH]4)c(-c4cc[n+](C)cc4)c4nc(c(-c5cc[n+](C)cc5)c5ccc2[nH]5)C=C4)C=C3)cc1", "note": "[TMPyP4, reference compound]", "values": [
      {"measurement": "IC50", "setting": "P. falciparum [7]", "value": 5000, "unit": "nM"},
      {"measurement": "IC50", "setting": "[4]", "value": "> 25000", "unit": "nM"}
    ]},
    {"smiles": "Cc1ccc(C(=O)Nc2ccc(S(=O)(=O)O)c3cc(S(=O)(=O)O)cc(S(=O)(=O)O)c23)cc1NC(=O)c1cccc(NC(=O)Nc2cccc(C(=O)Nc3cc(C(=O)Nc4ccc(S(=O)(=O)O)c5cc(S(=O)(=O)O)cc(S(=O)(=O)O)c45)ccc3C)c2)c1", "note": "[suramin, reference compound]", "values": [
      {"measurement": "IC50", "setting": "[2]", "value": "38 ± 3", "unit": "nM"}
    ]},
    {"smiles": "Cc1oc2nc1-c1nc(co1)-c1nc(co1)-c1nc(co1)-c1nc(co1)-c1nc(co1)C1=NC(CS1)c1nc-2c(C)o1", "note": "(centres unmarked) [telomestatin]", "values": [
      {"measurement": "IC50", "setting": "P. falciparum [7]", "value": 35000, "unit": "nM"}
    ]}
  ]
}
